Results on four molecules are retold here after ChEMBL document CHEMBL1671757, “In vitro profiling of pramiconazole and in vivo evaluation in Microsporum canis dermatitis and Candida albicans vaginitis laboratory models” (Antimicrob Agents Chemother, 2010).

One may read the IC50 as the concentration at which inhibition is half-maximal. For orientation: Tmax means the time at which the peak concentration occurs. Usually Cmax stands for the maximum level reached in the sampled fluid or tissue. A word on the CC50: it is the concentration at which the toxic effect on the cells reaches its halfway point. High values mean better tolerance by the cells, low ones harm at low concentration. One may read the half-life as the time in which the quantity being followed falls by half.

Activity calls are given as the source filed them. No cut-off for these calls is given here.

In data set [1] the test system is Candida albicans. Nature of the data set: Antifungal activity against 10^7 CFU/ml Candida albicans B2630 infected in vulvovaginitis rat model assessed as fungal burden at 10 mg/kg administered tropically twice daily measured after 3 days. In kind it is functional, organism-based. Also noted: dose 10 mg/kg. To be noted: Vagina.
In the next data set the test system is Microsporum canis. Nature of the data set: Antifungal activity against 5 x 10^6 CFU/ml Microsporum canis B68128 by resazurin based fluorimetry assay. Format: functional, organism-based. A digest of the protocol:
(§1)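 Isolates were grown on Sabouraud dextrose agar, with stocks of 5×10^6 CFU/ml in RPMI-MOPS plus 10% glycerol kept in liquid nitrogen. Each well held 10^3 CFU in 200 μl RPMI-MOPS with compound dilutions, top concentration 64 μM. After incubation, resazurin was added and fluorescence read (ex 550, em 590 nm). IC50 was relative to untreated controls, as the mean ± SD of five independent repeats.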
A general note: The colour change of resazurin is a common sign of viable cells or microbes.

Data set [2] deals with Candida albicans. Nature of the data set: Antifungal activity against 5 x 10^6 CFU/ml Candida albicans B2630 by resazurin based fluorimetry assay. In kind it is functional, organism-based. The gist of the method:
as §1

A further data set has as its system Trichophyton quinckeanum. In words: Antifungal activity against 5 x 10^6 CFU/ml Trichophyton quinckeanum B68683 by resazurin based fluorimetry assay. Format: functional, organism-based. A digest of the protocol: as §1
Data set [3] in a line: Tmax in guinea pig infected with 10^6 CFU Microsporum canis B68128 at 20 mg/kg, po administered 2 hrs before infection for 5 days. To be noted: in vivo. Further details: dose 20 mg/kg, route oral. Format: ADME, organism-based, Cavia porcellus.
The test system of data set [4] is Candida albicans. In words: Antifungal activity against 10^7 CFU/ml Candida albicans B2630 infected in vulvovaginitis rat model assessed as fungal burden at 10 mg/kg, po SID. Format: functional, organism-based. Also noted: dose 10 mg/kg. The settings on record: Vagina. The gist of the method: (§2)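 Intravaginal infection with 10^7 CFU. Oral dosing once daily in PEG200, starting about 2 h before infection, for 5 days. […] Six rats in two experiments.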

Data set [5] concerns Trichophyton rubrum. In words: Antifungal activity against 5 x 10^6 CFU/ml Trichophyton rubrum B68183 by resazurin based fluorimetry assay. In kind it is functional, organism-based. A digest of the protocol:
as §1

The next data set relates to Pichia kudriavzevii. Nature of the data set: Antifungal activity against 5 x 10^6 CFU/ml Candida krusei B68404 by resazurin based fluorimetry assay. In kind it is functional, organism-based. A digest of the protocol: as §1
Data set [6] in a line: Cmax in plasma of guinea pig infected with 10^6 CFU Microsporum canis B68128 at 20 mg/kg, po administered 2 hrs before infection for 5 days. In kind it is ADME, organism-based, Cavia porcellus. Further details: dose 20 mg/kg, route oral.
Data set [7] concerns Candida albicans. In words: Antifungal activity against 5 x 10^6 CFU/ml Candida albicans B59163 by resazurin based fluorimetry assay. In kind it is functional, organism-based. The gist of the method: as §1
Another data set deals with Nakaseomyces glabratus. In words: Antifungal activity against 5 x 10^6 CFU/ml Candida glabrata B63155 by resazurin based fluorimetry assay. Format: functional, organism-based. A digest of the protocol:
as §1

The subject of data set [8] is Trichophyton rubrum. Nature of the data set: Antifungal activity against 5 x 10^6 CFU/ml Trichophyton rubrum J941704 by resazurin based fluorimetry assay. Format: functional, organism-based. The gist of the method:
as §1

Data set [9] is described as follows: Cytotoxicity against human MRC5 cells. Format: cell-based. The gist of the method: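 Human lung fibroblasts (MRC-5SV40) were tested in parallel with the fungal screens. CC50 is the concentration killing 50% of cells, given as the mean ± SD of five independent repeats.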
The nature of data set [10]: Half life in guinea pig infected with 10^6 CFU Microsporum canis B68128 at 20 mg/kg, po administered 2 hrs before infection for 5 days. Format: ADME, organism-based, Cavia porcellus. Further details: dose 20 mg/kg, route oral. To be noted: in vivo.
Data set [11] concerns Candida albicans. In words: Antifungal activity against 10^7 CFU/ml Candida albicans B2630 infected in vulvovaginitis rat model assessed as fungal burden at 5 mg/kg, po SID. Format: functional, organism-based. Also noted: dose 5 mg/kg. The settings on record: Vagina. The gist of the method: as §2
A further data set deals with Kluyveromyces marxianus. Nature of the data set: Antifungal activity against 5 x 10^6 CFU/ml Candida kefyr B46120 by resazurin based fluorimetry assay. In kind it is functional, organism-based. The gist of the method:
as §1

Data set [12] concerns Candida albicans. In words: Antifungal activity against 10^7 CFU/ml Candida albicans B2630 infected in vulvovaginitis rat model assessed as fungal burden at 5 mg/kg administered tropically twice daily measured after 3 days. In kind it is functional, organism-based. Further details: dose 5 mg/kg. To be noted: Vagina.
Data set [13] deals with Trichophyton mentagrophytes. Nature of the data set: Antifungal activity against 5 x 10^6 CFU/ml Trichophyton mentagrophytes B70554 by resazurin based fluorimetry assay. Format: functional, organism-based. The gist of the method: as §1
A short description of data set [14]: Half life in guinea pig infected with 10^6 CFU Microsporum canis B68128 at 40 mg/kg, po administered 2 hrs before infection for 5 days. In kind it is ADME, organism-based, Cavia porcellus. Further details: dose 40 mg/kg, route oral. The settings on record: in vivo.
Data set [15] is described as follows: Tmax in guinea pig infected with 10^6 CFU Microsporum canis B68128 at 40 mg/kg, po administered 2 hrs before infection for 5 days. In kind it is ADME, organism-based, Cavia porcellus. To be noted: in vivo. Further details: dose 40 mg/kg, route oral.
A short description of data set [16]: Cmax in plasma of guinea pig infected with 10^6 CFU Microsporum canis B68128 at 40 mg/kg, po administered 2 hrs before infection for 5 days. Also noted: dose 40 mg/kg, route oral. In kind it is ADME, organism-based, Cavia porcellus.
Data set [17] is described as follows: Tmax in guinea pig infected with 10^6 CFU Microsporum canis B68128 at 10 mg/kg, po administered 2 hrs before infection for 5 days. In kind it is ADME, organism-based, Cavia porcellus. Further details: dose 10 mg/kg, route oral. To be noted: in vivo.
Data set [18] can be described thus: Half life in guinea pig infected with 10^6 CFU Microsporum canis B68128 at 10 mg/kg, po administered 2 hrs before infection for 5 days. The settings on record: in vivo. Also noted: dose 10 mg/kg, route oral. In kind it is ADME, organism-based, Cavia porcellus.
Data set [19] in a line: Cmax in plasma of guinea pig infected with 10^6 CFU Microsporum canis B68128 at 10 mg/kg, po administered 2 hrs before infection for 5 days. In kind it is ADME, organism-based, Cavia porcellus. Further details: dose 10 mg/kg, route oral.

With `CCC(C)n1ncn(-c2ccc(N3CCN(c4ccc(OCC5COC(Cn6cncn6)(c6ccc(Cl)cc6Cl)O5)cc4)CC3)cc2)c1=O` (stereo not drawn) [ITRACONAZOLE], the result in the data set with Candida albicans [1], in the data set on Candida albicans [4], in the data set on Candida albicans [11] and with Candida albicans [12] was Active. Moreover, the IC50 in the data set with Microsporum canis stood at 2020 nM; in the data set with Candida albicans [2] it was 1390 nM; in the data set with Trichophyton quinckeanum it was 2930 nM; in the data set with Trichophyton rubrum [5] it was 560 nM; with Pichia kudriavzevii it was 4210 nM; with Candida albicans [7] it was 1410 nM. Besides, the IC50 was 3740 nM with Nakaseomyces glabratus, 980 nM in the data set with Trichophyton rubrum [8], 400 nM in the data set on Kluyveromyces marxianus and 370 nM in data set [13]. Moreover, in [3], the Tmax is 2 h. The molecule further displayed a Cmax in data set [6] of 350 ng/mL. For the same molecule, the CC50 in [9] was found to be 49300 nM. In data set [10], the half-life is 13.9 h.

Turning to `Clc1ccc(COC(Cn2ccnc2)c2ccc(Cl)cc2Cl)c(Cl)c1` (stereo not drawn) [MICONAZOLE], the outcome with Candida albicans [1] and with Candida albicans [12] was Active. The IC50 in the data set on Microsporum canis came out at 230 nM; with Candida albicans [2] it was 2500 nM; in the data set on Trichophyton quinckeanum, 790 nM; with Trichophyton rubrum [5] it was 330 nM; with Pichia kudriavzevii, 1400 nM; with Candida albicans [7] it was 300 nM. Moreover, the IC50 was 120 nM with Nakaseomyces glabratus, 140 nM with Trichophyton rubrum [8], 30 nM in the data set on Kluyveromyces marxianus and 400 nM in data set [13]. Moreover, the CC50 in [9] is 29700 nM.

Regarding `CC(C)N1CCN(c2ccc(N3CCN(c4ccc(OC[C@H]5OC[C@](Cn6cncn6)(c6ccc(F)cc6F)O5)cc4)CC3)cc2)C1=O` [PRAMICONAZOLE], the result with Candida albicans [1], in the data set with Candida albicans [4], with Candida albicans [11] and in the data set with Candida albicans [12] was Active. The IC50 in the data set with Microsporum canis was 180 nM; in the data set with Candida albicans [2], 1830 nM; in the data set with Trichophyton quinckeanum, 1340 nM; in the data set with Trichophyton rubrum [5], 350 nM; in the data set with Pichia kudriavzevii, 870 nM; in the data set on Candida albicans [7] it was 40 nM. The IC50 was 650 nM in the data set on Nakaseomyces glabratus, 190 nM in the data set with Trichophyton rubrum [8], 130 nM in the data set on Kluyveromyces marxianus and 150 nM in data set [13]. In data set [14], this molecule showed a half-life of 23 h. The molecule further came in with a CC50 in data set [9] of 53300 nM. For the same molecule, in data set [15], the Tmax is 4 h. The molecule also came in with a Cmax in data set [16] of 180 ng/mL.

On to `CN(C/C=C/C#CC(C)(C)C)Cc1cccc2ccccc12` [TERBINAFINE], for which the IC50 with Microsporum canis came out at 100 nM; with Candida albicans [2], 64000 nM; in the data set with Trichophyton quinckeanum, 10 nM; in the data set on Trichophyton rubrum [5], 70 nM; in the data set on Pichia kudriavzevii it was 64000 nM; in the data set with Candida albicans [7], 3570 nM. Further, the IC50 with Nakaseomyces glabratus worked out at 30700 nM; with Trichophyton rubrum [8], 30 nM; in the data set on Kluyveromyces marxianus, 6330 nM; in data set [13], 60 nM. Besides, the time of peak concentration (Tmax) in data set [17] was 0.7 h. Also, the CC50 in data set [9] is 63000 nM. The half-life in [18] was 6.6 h. Besides, the concentration in [19] peaked (Cmax) at 60 ng/mL.
